Source: ChEMBL document CHEMBL5034051, “Proteome-wide Identification of Off-Targets of a Potent EGFRL858R/T790M Mutant Inhibitor” (ACS Med Chem Lett, 2022)
Blank lines part the entries; values can stand above or below the compound they belong to. Activity calls are given as the source filed them. No cut-off for these calls is given here.

Assays:
[1] = target: Epidermal growth factor receptor (Homo sapiens, UniProt P00533, T790M); experiment: Inhibition of EGFR T790M mutant (unknown origin) using Poly (Glu, Tyr)4:1 as substrate by spectrophotometry
Sequence of Epidermal growth factor receptor (P00533 25-1210 T790M limits assumed): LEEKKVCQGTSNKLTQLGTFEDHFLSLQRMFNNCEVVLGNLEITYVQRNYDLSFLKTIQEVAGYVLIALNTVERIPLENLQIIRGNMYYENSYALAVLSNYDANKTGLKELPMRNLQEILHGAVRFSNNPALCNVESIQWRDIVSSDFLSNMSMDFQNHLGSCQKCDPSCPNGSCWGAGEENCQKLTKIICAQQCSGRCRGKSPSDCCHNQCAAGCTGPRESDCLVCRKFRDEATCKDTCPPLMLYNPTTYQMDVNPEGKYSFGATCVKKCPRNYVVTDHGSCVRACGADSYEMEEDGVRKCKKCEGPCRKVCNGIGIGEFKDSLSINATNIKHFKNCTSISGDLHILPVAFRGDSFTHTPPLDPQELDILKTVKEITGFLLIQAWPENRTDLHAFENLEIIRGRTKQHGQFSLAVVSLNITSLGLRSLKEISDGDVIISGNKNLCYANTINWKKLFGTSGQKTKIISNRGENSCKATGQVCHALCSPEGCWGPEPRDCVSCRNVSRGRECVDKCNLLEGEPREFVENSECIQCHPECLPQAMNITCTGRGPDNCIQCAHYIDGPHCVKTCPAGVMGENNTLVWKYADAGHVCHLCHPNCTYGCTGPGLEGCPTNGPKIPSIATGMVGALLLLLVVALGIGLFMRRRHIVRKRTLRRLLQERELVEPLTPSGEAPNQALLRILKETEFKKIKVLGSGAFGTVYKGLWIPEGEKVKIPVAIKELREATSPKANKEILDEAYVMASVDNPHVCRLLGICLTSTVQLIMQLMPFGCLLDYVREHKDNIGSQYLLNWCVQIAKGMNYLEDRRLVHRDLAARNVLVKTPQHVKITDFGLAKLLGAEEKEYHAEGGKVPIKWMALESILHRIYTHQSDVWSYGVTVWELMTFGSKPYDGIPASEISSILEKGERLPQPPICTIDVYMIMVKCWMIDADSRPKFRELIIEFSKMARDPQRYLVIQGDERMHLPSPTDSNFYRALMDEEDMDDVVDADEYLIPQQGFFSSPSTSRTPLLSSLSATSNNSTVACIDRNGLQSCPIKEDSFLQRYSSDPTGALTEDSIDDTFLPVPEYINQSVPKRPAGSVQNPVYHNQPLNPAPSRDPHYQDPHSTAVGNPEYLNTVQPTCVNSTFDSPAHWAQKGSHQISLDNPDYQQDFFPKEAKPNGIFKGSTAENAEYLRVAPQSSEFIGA

[2] = tested on: NCI-H1975; experiment: Antiproliferative activity against human NCI-H1975 cells harboring EGFR T790M mutant assessed as reduction in cell viability measured after 72 hrs by CCK8 assay; format: functional, cell-based; settings: NCI-H1975, 72 h
Procedure, shortened: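 H1975 NSCLC cells, which carry EGFR T790M, were used in a cell-based CCK8 antiproliferation assay. IC50 values were reported.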

[3] = Drug uptake in cytosol of human NCI-H1975 cells assessed as fluorescence signal at 5 uM incubated for 1 hrs by fluorescence microscopy; format: ADME, subcellular
Procedure, shortened: (§1)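 Live H1975 cells were incubated for 1 h with the 5 μM alkyne probe, with or without parent inhibitor, against DMSO controls. Cells were then fixed, permeabilized, clicked with TAMRA-azide and imaged by fluorescence microscopy, with excitation at 550 nm for the probe channel.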

[4] = Drug uptake in nucleus of human NCI-H1975 cells assessed as fluorescence signal at 5 uM incubated for 1 hrs by fluorescence microscopy; format: ADME, cell-based; settings: nci-h1975, 1 h; procedure, shortened: as §1
[5] = target: Epidermal growth factor receptor (Homo sapiens) (UniProt P00533); experiment: Inhibition of EGFR in human NCI-H1975 cells by pull down/Western blot analysis; format: cell-based
Sequence of Epidermal growth factor receptor (Homo sapiens) (P00533 whole entry): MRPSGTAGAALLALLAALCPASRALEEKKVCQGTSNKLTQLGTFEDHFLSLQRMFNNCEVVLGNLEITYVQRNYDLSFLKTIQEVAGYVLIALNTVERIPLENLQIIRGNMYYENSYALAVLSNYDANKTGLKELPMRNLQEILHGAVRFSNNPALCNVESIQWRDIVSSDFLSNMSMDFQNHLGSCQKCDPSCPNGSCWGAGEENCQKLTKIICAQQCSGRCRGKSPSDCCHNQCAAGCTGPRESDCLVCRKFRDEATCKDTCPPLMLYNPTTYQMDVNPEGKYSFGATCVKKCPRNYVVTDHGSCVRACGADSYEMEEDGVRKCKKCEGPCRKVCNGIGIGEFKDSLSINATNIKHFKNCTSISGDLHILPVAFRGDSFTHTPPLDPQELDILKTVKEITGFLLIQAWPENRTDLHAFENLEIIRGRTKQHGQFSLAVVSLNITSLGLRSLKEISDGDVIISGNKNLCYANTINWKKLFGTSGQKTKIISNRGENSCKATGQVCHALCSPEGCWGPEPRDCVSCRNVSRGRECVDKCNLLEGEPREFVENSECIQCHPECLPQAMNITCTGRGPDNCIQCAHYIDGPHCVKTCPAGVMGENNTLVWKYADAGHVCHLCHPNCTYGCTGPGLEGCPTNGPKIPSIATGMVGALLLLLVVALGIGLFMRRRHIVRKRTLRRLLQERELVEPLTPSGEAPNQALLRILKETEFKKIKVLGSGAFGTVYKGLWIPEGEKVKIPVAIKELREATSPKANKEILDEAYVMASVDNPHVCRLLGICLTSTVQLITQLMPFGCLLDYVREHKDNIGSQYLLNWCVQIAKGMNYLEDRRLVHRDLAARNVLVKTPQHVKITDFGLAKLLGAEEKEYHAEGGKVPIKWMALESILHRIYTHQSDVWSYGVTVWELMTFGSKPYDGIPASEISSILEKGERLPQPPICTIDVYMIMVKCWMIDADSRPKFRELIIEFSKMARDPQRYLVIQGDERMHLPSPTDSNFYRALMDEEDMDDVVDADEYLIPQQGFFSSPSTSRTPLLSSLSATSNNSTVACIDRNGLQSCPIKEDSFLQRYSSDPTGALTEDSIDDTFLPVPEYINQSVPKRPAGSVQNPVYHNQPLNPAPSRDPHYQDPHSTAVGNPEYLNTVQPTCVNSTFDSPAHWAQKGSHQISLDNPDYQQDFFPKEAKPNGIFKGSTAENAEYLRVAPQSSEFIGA
Procedure, shortened: (§2)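 H1975 cells were treated with the probe, and the lysate was clicked to a biotin tag and enriched on streptavidin beads. The pulled-down proteins were then detected by Western blot with antibodies to EGFR and NT5DC1.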

[6] = target: T1, 5'-nucleotidase domain-containing protein 1 (Homo sapiens) (UniProt Q5TFE4); experiment: Inhibition of NT5DC1 in human NCI-H1975 cells by pull down/Western blot analysis; format: cell-based; procedure, shortened: as §2
T1 sequence (whole entry): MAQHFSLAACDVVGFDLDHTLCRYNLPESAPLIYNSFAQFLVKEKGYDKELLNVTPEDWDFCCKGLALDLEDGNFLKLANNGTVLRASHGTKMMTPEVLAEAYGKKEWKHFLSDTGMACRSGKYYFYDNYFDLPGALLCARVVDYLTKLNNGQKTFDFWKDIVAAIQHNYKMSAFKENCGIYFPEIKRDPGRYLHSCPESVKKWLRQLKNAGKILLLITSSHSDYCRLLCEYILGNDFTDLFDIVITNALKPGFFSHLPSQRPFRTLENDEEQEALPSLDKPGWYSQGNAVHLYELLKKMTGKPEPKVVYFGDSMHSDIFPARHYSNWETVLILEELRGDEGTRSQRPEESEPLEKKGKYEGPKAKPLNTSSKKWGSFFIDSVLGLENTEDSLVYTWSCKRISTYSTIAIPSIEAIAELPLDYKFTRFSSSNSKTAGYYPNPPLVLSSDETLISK

[7] = target: T1, 5'-nucleotidase domain-containing protein 1 (Homo sapiens); experiment: Thermal stabilization of NT5DC1 in human NCI-H1975 cells assessed as positive shift in melting temperature by CETSA; format: cell-based
Procedure, shortened: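 Binding was tested by cellular thermal shift assay in H1975 cells exposed to the compounds. NT5DC1 stabilization was read as a shift in melting temperature.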

[8] = tested on: NCI-H1975; experiment: Antiproliferative activity against NT5DC1 knockdown human NCI-H1975 cells assessed as reduction in cell viability incubated for 48 hrs by CCK8 assay; format: functional, cell-based
Procedure, shortened: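 NT5DC1 was knocked down in H1975 cells with siRNA, with scrambled siRNA as the negative control. Knockdown was checked by Western blot. Cells with or without knockdown were exposed to a range of compound concentrations, and viability was read out against DMSO-treated controls.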

[9] = target: T1, 5'-nucleotidase domain-containing protein 1 (Homo sapiens); experiment: Binding affinity to NT5DC1 in human NCI-H1299 cells at 1 uM by Western blot analysis; format: cell-based
Procedure, shortened: (§3)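 Live cancer cells were labelled in situ with the 1 μM alkyne probe, clicked to TAMRA-azide and resolved by SDS-PAGE with fluorescence scanning. NT5DC1 expression in each line was measured separately by Western blot.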

[10] = target: T1, 5'-nucleotidase domain-containing protein 1 (Homo sapiens); experiment: Binding affinity to NT5DC1 in human HeLa cells at 1 uM by Western blot analysis; format: cell-based; procedure, shortened: as §3
[11] = target: T1, 5'-nucleotidase domain-containing protein 1 (Homo sapiens); experiment: Binding affinity to NT5DC1 in human Huh-7 cells at 1 uM by Western blot analysis; format: cell-based; procedure, shortened: as §3
[12] = target: T1, 5'-nucleotidase domain-containing protein 1 (Homo sapiens); experiment: Binding affinity to NT5DC1 in human MCF7 cells at 1 uM by Western blot analysis; format: cell-based; procedure, shortened: as §3
[13] = target: T1, 5'-nucleotidase domain-containing protein 1 (Homo sapiens); experiment: Binding affinity to NT5DC1 in human MV4-11 cells at 1 uM by Western blot analysis; format: cell-based; procedure, shortened: as §3
[14] = target: Epidermal growth factor receptor (Homo sapiens) (UniProt P00533); experiment: Binding affinity to EGFR in human NCI-H1975 cells at 5 uM by pull down/LC-MS/MS analysis; format: cell-based
Procedure, shortened: (§4)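 Live H1975 cells were incubated for 1 h with the 5 μM alkyne probe, with or without 5× parent inhibitor as competitor. Cells were lysed and clicked by CuAAC to a biotin-TAMRA-azide tag. Proteins were enriched on streptavidin beads, checked by in-gel fluorescence, trypsin-digested and run on LC-MS/MS with label-free quantification. Hits were kept if log2 enrichment (probe/DMSO) was >3, −log10 p was >2 and probe LFQ intensity was >1 × 10^7.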

[15] = target: Trifunctional enzyme subunit alpha, mitochondrial (Homo sapiens) (UniProt P40939); experiment: Binding affinity to HADHA in human NCI-H1975 cells at 5 uM by pull down/LC-MS/MS analysis; format: cell-based; procedure, shortened: as §4
Sequence of Trifunctional enzyme subunit alpha, mitochondrial (Homo sapiens) (P40939 whole entry): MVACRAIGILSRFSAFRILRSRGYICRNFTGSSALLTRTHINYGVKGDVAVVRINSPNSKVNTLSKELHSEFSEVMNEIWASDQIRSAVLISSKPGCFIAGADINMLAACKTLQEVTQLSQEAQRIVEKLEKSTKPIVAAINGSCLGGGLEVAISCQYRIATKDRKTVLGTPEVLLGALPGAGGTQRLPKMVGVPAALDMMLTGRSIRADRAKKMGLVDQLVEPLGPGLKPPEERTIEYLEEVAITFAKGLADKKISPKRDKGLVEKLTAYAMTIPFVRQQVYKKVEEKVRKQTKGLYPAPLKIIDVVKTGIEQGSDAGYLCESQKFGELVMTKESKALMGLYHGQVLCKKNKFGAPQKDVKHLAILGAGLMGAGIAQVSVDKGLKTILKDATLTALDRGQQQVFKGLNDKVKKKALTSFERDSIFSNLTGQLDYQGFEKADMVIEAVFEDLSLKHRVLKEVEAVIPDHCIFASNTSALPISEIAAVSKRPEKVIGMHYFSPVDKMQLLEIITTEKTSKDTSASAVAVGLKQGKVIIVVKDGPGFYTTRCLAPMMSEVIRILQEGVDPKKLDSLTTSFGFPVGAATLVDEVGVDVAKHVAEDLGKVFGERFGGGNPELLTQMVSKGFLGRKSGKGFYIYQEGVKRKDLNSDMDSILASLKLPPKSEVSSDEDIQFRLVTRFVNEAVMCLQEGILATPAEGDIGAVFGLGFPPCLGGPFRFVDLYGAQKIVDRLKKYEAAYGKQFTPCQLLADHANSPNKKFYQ

[16] = target: DNA replication licensing factor MCM2 (Homo sapiens) (UniProt P49736); experiment: Binding affinity to MCM2 in human NCI-H1975 cells at 5 uM by pull down/LC-MS/MS analysis; format: cell-based; procedure, shortened: as §4
Sequence of DNA replication licensing factor MCM2 (Homo sapiens) (P49736 whole entry): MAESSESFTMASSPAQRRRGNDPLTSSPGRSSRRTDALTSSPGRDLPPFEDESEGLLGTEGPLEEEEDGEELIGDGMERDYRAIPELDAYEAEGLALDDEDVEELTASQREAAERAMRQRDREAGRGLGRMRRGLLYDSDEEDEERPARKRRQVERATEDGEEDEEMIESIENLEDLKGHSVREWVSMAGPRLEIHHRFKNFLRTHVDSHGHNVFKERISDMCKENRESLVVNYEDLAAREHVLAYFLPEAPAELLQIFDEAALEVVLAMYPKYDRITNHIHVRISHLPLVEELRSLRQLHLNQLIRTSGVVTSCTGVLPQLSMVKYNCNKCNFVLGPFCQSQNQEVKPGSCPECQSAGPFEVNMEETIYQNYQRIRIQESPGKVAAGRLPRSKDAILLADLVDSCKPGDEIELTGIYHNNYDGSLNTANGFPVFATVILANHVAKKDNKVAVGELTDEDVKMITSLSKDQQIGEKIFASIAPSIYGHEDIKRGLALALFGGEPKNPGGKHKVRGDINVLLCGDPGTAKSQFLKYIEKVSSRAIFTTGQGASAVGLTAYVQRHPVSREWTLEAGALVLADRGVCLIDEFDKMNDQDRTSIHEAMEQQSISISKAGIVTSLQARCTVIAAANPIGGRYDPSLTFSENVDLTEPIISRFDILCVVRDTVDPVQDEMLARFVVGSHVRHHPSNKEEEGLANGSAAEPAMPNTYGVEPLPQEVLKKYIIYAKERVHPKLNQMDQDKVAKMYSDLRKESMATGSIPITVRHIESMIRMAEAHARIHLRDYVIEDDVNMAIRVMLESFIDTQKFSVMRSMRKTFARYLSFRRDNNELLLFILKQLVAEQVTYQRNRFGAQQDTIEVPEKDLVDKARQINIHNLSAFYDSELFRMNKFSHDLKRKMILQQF

[17] = tested on: NCI-H1975; experiment: Binding affinity to MAP4 in human NCI-H1975 cells at 5 uM by pull down/LC-MS/MS analysis; format: cell-based; procedure, shortened: as §4
[18] = tested on: NCI-H1975; experiment: Binding affinity to RPS19 in human NCI-H1975 cells at 5 uM by pull down/LC-MS/MS analysis; format: cell-based; procedure, shortened: as §4
[19] = target: T1, 5'-nucleotidase domain-containing protein 1 (Homo sapiens); experiment: Binding affinity to NT5DC1 in human NCI-H1975 cells at 5 uM by pull down/LC-MS/MS analysis; format: cell-based; procedure, shortened: as §4
[20] = target: Mitochondrial antiviral-signaling protein (Homo sapiens) (UniProt Q7Z434); experiment: Binding affinity to MAVS in human NCI-H1975 cells at 5 uM by pull down/LC-MS/MS analysis; format: cell-based; procedure, shortened: as §4
Sequence of Mitochondrial antiviral-signaling protein (Homo sapiens) (Q7Z434 whole entry, the tested form may be a part): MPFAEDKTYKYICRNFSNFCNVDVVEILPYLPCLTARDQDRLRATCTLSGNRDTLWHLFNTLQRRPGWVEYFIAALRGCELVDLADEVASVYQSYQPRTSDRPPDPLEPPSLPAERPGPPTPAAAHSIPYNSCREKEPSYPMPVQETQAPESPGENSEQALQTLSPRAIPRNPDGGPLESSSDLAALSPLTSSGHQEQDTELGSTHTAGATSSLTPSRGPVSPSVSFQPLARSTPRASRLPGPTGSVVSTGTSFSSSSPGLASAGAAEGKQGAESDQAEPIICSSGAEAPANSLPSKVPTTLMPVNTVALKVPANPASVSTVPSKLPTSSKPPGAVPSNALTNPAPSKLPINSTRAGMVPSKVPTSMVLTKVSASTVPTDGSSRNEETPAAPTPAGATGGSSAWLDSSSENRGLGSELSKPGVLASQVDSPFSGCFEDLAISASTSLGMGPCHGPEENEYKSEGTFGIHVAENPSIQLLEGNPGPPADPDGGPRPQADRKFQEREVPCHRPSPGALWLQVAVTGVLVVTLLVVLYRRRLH

[21] = target: T1, 5'-nucleotidase domain-containing protein 1 (Homo sapiens); experiment: Binding affinity to NT5DC1 in human MDA-MB-453 cells at 1 uM by Western blot analysis

IC50 [1]: 8.04 nM
IC50 [2]: 820 nM
Drug uptake [3]: Active
Drug uptake [4]: Not Active
inhibition [5]: Active
inhibition [6]: Active
Activity [7]: Active
Activity [9]: Active
Activity [10]: Active
Activity [11]: Active
Activity [12]: Active
Activity [13]: Active
Activity [14]: Active
Activity [15]: Active
Activity [16]: Active
Activity [19]: Active
Activity [20]: Active
Activity [21]: Active
Structure (SMILES): C#CCN1CCN(c2ccc(Nc3ncc4c(C)cc(=O)n(-c5cccc(NC(=O)C=C)c5)c4n3)c(OC)c2)CC1
Activity [8]: Active
Activity [17]: Active
Activity [18]: Active

IC50 [1]: 5.27 nM
IC50 [2]: 130 nM
Activity [7]: Active
Structure (SMILES): C=CC(=O)Nc1cccc(-n2c(=O)cc(C)c3cnc(Nc4ccc(N5CCN(C)CC5)cc4OC)nc32)c1
Activity [8]: Active

IC50 [2]: 370 nM
Structure (SMILES): CN(C)C/C=C/C(=O)Nc1cc2c(Nc3ccc(F)c(Cl)c3)ncnc2cc1O[C@H]1CCOC1 [AFATINIB]
